CHRM5 agonist – CHRM5 agonism in calcium assay | P08912 | CHO-K1 hM5 cells, Fluo-8 calcium fluorescence; 0% DMSO wells, 100% maximal acetylcholine response | activation, % at 3 µM | actives 0.19% (n = 360,000) | AID 624037;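 active = activation above the run's mean over test compounds plus 3 SD, cut at about 23% in these data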;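 also: signal is peak over basal fluorescence ratio across the kinetic read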
M5 PAM – CHRM5 positive allosteric modulation. P08912. CHO-K1 hM5, Fluo-8 calcium, ACh EC20 PAM; 0% = ACh EC20, 100% = ACh EC100. activation, % at 3 µM. actives 0.3% (n = 360,000);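 active = activation above the run cutoff, the mean activation of all test compounds plus 3 SD, cut at about 18% in these data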
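System – CHO-K1 hM5 cells · Compound – 3 µM, single dose · Incubation – compound preincubation 140 s before EC20 acetylcholine addition · Technique – Fluo-8 calcium fluorescence · Measure – Max/basal fluorescence ratio as % of EC20–EC100 ACh window · Benchmarks – low control EC20 acetylcholine (0%), high control EC100 acetylcholine (100%) · Replication – singlicate, one well per test compound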
CHRM4 PAM – positive allosteric modulators of human muscarinic M4 receptor; P08173; CHO-K1 hM4/Gqi5, Fluo-8 calcium fluorescence, ACh EC20; 0% = ACh EC20, 100% = maximal ACh; activation, % at 3 µM; actives 0.4% (n = 360,000); AID 624126;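 active = activation above its plate's cutoff, the mean activation of sample wells plus 3 SD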
Target sequence (P08173 whole entry, looked up): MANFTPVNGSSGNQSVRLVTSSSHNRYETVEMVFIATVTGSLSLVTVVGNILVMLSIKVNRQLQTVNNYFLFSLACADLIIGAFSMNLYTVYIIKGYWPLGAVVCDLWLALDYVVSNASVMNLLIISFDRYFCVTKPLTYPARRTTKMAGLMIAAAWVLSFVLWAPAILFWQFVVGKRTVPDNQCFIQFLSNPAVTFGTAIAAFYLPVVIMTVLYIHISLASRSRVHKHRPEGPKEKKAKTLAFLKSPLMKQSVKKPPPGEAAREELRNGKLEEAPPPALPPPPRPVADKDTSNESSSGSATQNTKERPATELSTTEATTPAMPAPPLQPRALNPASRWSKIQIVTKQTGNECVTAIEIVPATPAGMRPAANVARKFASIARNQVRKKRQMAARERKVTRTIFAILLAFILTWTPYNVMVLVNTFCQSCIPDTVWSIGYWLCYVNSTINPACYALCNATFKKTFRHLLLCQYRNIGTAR
CHRM4 agonist – agonists of human muscarinic M4 receptor (CHRM4) | CHO-K1 hM4/Gqi5, Fluo-8 calcium fluorescence; vehicle 0%, full acetylcholine response 100% | activation, % at 3 µM | actives 0.14% (n = 360,000) | AID 624127;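 active = activation above the run mean over all test wells plus 3 SD, cut at about 32% in these data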;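 also: peak over basal fluorescence ratio per well then scaled between controls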
CHRM5 antagonist – blocks acetylcholine activation of human M5 receptor; P08912; CHO-hM5 cells, Fluo-8 calcium fluorescence, ACh EC80; inhibition, % at 3 µM; actives 0.59% (n = 360,000); AID 624040;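 active = inhibition above a per-plate cutoff, the mean of that plate's test compounds plus 3 SD, cut at about 27% in these data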
M4 antag – blocks acetylcholine activation of human M4 receptor. P08173. inhibition, % at 3 µM. CHO-hM4 cells, ACh EC80, Fluo-8 calcium fluorescence. actives 0.73% (n = 360,000);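 active = inhibition above its plate's cutoff, the mean inhibition of sample wells plus 3 SD, cut at about 27% in these data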
Large screens that a line does not name were inactive; ! = not active in a repeat. Only some compounds are listed: those with a hit (about 1.8% of all), similar ones and a draw of the others.

COC(=O)c1sccc1NC(=O)Nc1ccc(Cl)c(Cl)c1	M4 antag 27.6
CC(C)C1S/C(=N/N=C/c2ccco2)NC1=O (configuration not stated)	M4 antag 30
CC(Oc1ccc(Cl)cc1)C(=O)NNC(=S)NC(=O)c1ccco1 (configuration not stated)	CHRM5 agonist 26.3, CHRM4 agonist 63.4
CC1CCC(NC(=O)COC(=O)C2=NN(c3ccccc3)C(=O)CC2)CC1 (configuration not stated)	none
CC(=O)CCc1ccc(OCCCCN2CCC(Cc3ccccc3)CC2)cc1	M4 antag 75
OC(c1ccccc1)(c1ccccc1)C1CCN(CCCOc2ccc(F)cc2)CC1	CHRM5 antagonist 55, M4 antag 65
COc1ccccc1NC(=O)CCn1c(=O)c2cccn2c2ccccc21	none
CC1CCCCC1n1c(-c2cccnc2)n[nH]c1=S (configuration not stated)	none
CCN(CC)C(=O)c1ccccc1NS(=O)(=O)c1cccs1	none
CCN(CC)CCCNC(=S)N(CCO)Cc1cc2cc3c(cc2[nH]c1=O)OCCO3	none
O=[N+]([O-])c1ccc(NN=Cc2cccc(O)c2)nc1	none
COc1ccc(NC(=O)CN2CCN(c3nc(-c4ccc(F)cc4)cs3)CC2)c(OC)c1	none
COC(=O)c1ccc(NC(=O)Nc2ccc(F)c(Cl)c2)cc1	CHRM5 antagonist 30.7
COc1ccc(C(O)c2ncc(-c3cccc(F)c3)[nH]2)cc1F (configuration not stated)	none
Cc1oc2nc(SCC(=O)N3CCCCC3)nc(N)c2c1C	CHRM4 PAM 19.8
O=C(COC(=O)c1cc(S(=O)(=O)N2CCCC2)ccc1O)Nc1ccc(S(=O)(=O)N2CCOCC2)cc1	CHRM4 PAM 37
COc1ccc2nc(C)cc(N3CCN(S(=O)(=O)c4ccccc4F)CC3)c2c1	none
COc1cccc(CN(C)C(=O)c2ccc(OCC(=O)Nc3cccc(C(F)(F)F)c3)c(OC)c2)c1	CHRM5 antagonist 29
COC(=O)c1c(-c2ccncc2)csc1NC(=O)c1ccoc1C	CHRM4 PAM 48, M4 antag 32
O=C(NN=C1CCCC1)c1sc2ccccc2c1Cl	none
CC1=CC(=O)C=C(C)C1=NOS(=O)(=O)c1ccccc1	CHRM5 agonist 23.5, CHRM5 antagonist 41.4, M4 antag 32.5
CC(=O)Nc1ccc(/C(C)=N/Nc2nc(Nc3cccc4ccccc34)nc(N3CCOCC3)n2)cc1	CHRM5 agonist 32.1
C(#CCN1CCCC1)CC(c1ccccc1)c1ccccc1	CHRM5 antagonist 74.5, M4 antag 69.2
CSc1nnc(N(CCC#N)CCC#N)s1	M5 PAM 40
C=C(C)COc1ccc(-c2ncnc(C(F)(F)F)c2-c2ccc(OC)cc2)c(O)c1	none
O=S(=O)(Nc1ccc(F)cc1)c1ccc(S(=O)(=O)N2CCOCC2)cc1	CHRM5 agonist 27
CC1(C(O)(C#CC[N+]2(C)CCCCC2)c2ccccc2)CCCC1 (configuration not stated)	CHRM5 antagonist 99.5, M4 antag 98.8
CCOc1ccc(-c2noc(CCCC(=O)NC3CCCCC3)n2)cc1OC	none
O=C(NCc1ccccc1)C1=C[C@@H](c2coc3ccccc3c2=O)C[C@@H](OCCCCO)O1	CHRM5 antagonist 28
CN(C)C(=O)c1cccc(-c2cnc3c(NC=O)cc(-c4ccccc4F)cn23)c1	none
Cn1cnc(S(=O)(=O)Nc2ccc(C(F)(F)F)cc2)c1	none
CC(C)(C)S(=O)N1Cc2cc(C(=O)Nc3ccc(-c4ccccc4)cc3)nc(-c3cccc(-c4cc5ccccc5o4)c3)c2[C@@H]1CCO (some centres not stated)	CHRM4 PAM 21
COC(=O)c1ccc(NC(=O)Nc2ccc([N+](=O)[O-])cc2)cc1	CHRM5 antagonist 34.6
O=C(CSc1ccccc1)Nc1ccc2c(c1)C(=O)NC2=O	none
Cn1c(SCC(=O)c2ccc3c(c2)OCCO3)nnc1C(F)(F)F	none
O=C(NCc1ccc(F)cc1)c1cccc2c1C(=O)c1ccc(N3CCC(Cc4ccccc4)CC3)cc1S2(=O)=O	none
C=C(C)COc1ccc(-c2[nH]ncc2Oc2ccc(OC)cc2)c(O)c1	M4 antag 41.2
O=C(CSc1nc(=O)n2ccccc2n1)N1CCN(c2ccccc2)CC1	none
CN1[C@@H]2CC(OC(=O)[C@H](CO)c3ccccc3)C[C@H]1[C@@H]1O[C@@H]12 (some centres not stated)	M4 antag 100 (no result: CHRM5 agonist, M5 PAM, CHRM5 antagonist)
O=C(NCC1CCCO1)c1cc(NS(=O)(=O)c2cccs2)cc(NS(=O)(=O)c2cccs2)c1 (configuration not stated)	none
CN1CCN(C(c2ccccc2)c2ccc(Cl)cc2)CC1 (configuration not stated)	none
CNC(C)C(=O)NC(C(=O)NC(C)C(=O)Nc1cccc2ccccc12)C(C)C (configuration not stated)	CHRM4 PAM 18.4
O=[N+]([O-])c1ccc(-n2nncc2-c2ccccc2)cc1	M5 PAM 19.5
C=CCN(CC=C)C(=O)C1c2ccccc2Oc2ccccc21	none
CN(c1ccccc1)S(=O)(=O)c1ccc(C(=O)N2CCN(c3ccccc3)CC2)cc1	none
NC(=O)c1ccsc1NC(=O)COC(=O)CSc1ccc(Cl)cc1	CHRM5 antagonist 32
CNc1nc(NCc2ccccc2)c2ccccc2n1	none
CCOC(=O)Cn1cc(C(=O)C(=O)N2CCOCC2)c2ccccc21	none
COc1cc(C#Cc2c(-c3cncn3C)n(C)c3ccc(-c4cnc(N5CCOCC5)nc4)cc23)cc(OC)c1	none
C#Cc1ccc(CN2CCC(C(=O)Nc3ccc(Oc4ccccc4)nc3)CC2)cc1	none
Cc1csc(NC(=O)C2CC(=O)N(c3ccc4c(c3)OCCO4)C2)n1 (configuration not stated)	none
Cc1ccc(C(=O)CSC2=C(C#N)C(c3ccco3)CC(=O)N2)c(C)c1 (configuration not stated)	CHRM5 agonist 47
N[C@@]12CCc3nonc3[C@]1(O)CC(c1ccccc1)=[N+]2[O-]	CHRM4 PAM 26
CC1CCCCN1C(C(=O)O)c1ccccc1 (configuration not stated)	none
CN(C)c1ccc(C(=O)/C=C/c2cccnc2)cc1	none
COC(=O)[C@]12CCCCC=C1N(CCc1ccc(OC)c(OC)c1)C(=O)[C@H](CC(=O)NCCCCc1ccccc1)C2	none
CCOC(=O)c1ccc(N=c2sc(C(=O)OC)cc(=O)n2Cc2ccco2)cc1	none
Cc1cccc(NC(=O)COC(=O)CCc2c[nH]c3ccccc23)c1	none
COc1ccc(C(N)c2csc(Nc3cc(Oc4ccccc4)ncn3)n2)cc1 (configuration not stated)	CHRM5 antagonist 30, M4 antag 41
O=C(CCCc1ccccc1)NCCCN1CCOCC1	none

Source: PubChem BioAssay
